Laboratory results: ChEMBL document CHEMBL1938288, “Discovery, synthesis, and pharmacological evaluation of spiropiperidine hydroxamic acid based derivatives as structurally novel histone deacetylase (HDAC) inhibitors” (J Med Chem, 2011)
The source made the active and inactive calls. The calls are words filed in the database; no cut-off is given here.

What was measured:
[1] = target: T1, Protein deacetylase HDAC6 (Homo sapiens, UniProt Q9UBN7); experiment: Inhibition of HDAC6 using carboxyfluorescein-labeled peptide as substrate after 17 hrs by fluorescence assay
T1 sequence (Q9UBN7 whole entry): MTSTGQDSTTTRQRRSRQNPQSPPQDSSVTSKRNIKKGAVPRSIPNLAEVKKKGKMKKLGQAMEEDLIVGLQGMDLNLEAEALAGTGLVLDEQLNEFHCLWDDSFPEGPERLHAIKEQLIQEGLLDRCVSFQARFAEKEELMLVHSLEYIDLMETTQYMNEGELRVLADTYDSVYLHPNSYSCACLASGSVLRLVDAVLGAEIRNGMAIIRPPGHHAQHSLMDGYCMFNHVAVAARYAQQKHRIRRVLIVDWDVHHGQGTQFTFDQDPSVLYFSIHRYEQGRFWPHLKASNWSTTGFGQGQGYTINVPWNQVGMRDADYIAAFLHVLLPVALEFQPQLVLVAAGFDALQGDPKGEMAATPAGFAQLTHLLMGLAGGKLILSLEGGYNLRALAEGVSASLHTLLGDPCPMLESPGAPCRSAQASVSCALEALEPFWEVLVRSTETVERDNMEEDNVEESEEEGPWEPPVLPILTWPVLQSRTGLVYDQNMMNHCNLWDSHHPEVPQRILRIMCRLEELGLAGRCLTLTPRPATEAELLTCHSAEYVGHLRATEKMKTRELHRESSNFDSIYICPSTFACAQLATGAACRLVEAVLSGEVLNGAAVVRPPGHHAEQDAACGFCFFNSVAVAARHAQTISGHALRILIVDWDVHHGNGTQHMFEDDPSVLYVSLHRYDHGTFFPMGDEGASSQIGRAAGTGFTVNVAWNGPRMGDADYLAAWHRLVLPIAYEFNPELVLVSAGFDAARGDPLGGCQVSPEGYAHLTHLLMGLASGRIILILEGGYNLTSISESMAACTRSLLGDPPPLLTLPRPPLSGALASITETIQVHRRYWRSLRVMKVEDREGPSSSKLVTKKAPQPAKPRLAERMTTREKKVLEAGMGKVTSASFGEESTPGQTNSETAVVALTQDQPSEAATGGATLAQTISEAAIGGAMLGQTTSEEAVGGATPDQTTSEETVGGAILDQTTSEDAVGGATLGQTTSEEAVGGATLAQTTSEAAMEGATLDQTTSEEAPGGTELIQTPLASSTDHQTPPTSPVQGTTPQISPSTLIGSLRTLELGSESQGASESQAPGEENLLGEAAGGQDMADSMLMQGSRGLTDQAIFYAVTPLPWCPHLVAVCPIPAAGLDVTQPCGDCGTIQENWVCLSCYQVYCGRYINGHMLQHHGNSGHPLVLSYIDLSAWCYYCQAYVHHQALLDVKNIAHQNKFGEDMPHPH
Summary of the method: (§1)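 Purified HDAC isoforms incubated with compound and 1 μM carboxyfluorescein-labelled peptide for 17 h at 25 °C. Reaction stopped with HEPES/0.08% SDS. Substrate and product separated electrophoretically and read by fluorescence. Run in duplicate. IC50 from 12-point curves by nonlinear regression.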

Mus musculus [2] = experiment: Toxicity in human HCT116 cells xenografted CD1 nude mouse assessed as signs of toxicity at 35 to 150 mg/kg, po administered for 5 days/week for 17 days; type: organism-based, HCT-116; design: dose 35-150 mg/kg, route oral; settings: in vivo
HCT-116 [3] = experiment: Cell cycle arrest in human HCT116 cells assessed as accumulation at subG1 phase after 24 hrs by flow cytometry; type: functional, cell-based
Summary of the method: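 HCT-116 cells treated for 24 h at several concentrations. Harvested, fixed in 70% ethanol at -20 °C, RNase treated (1 mg/mL), stained with propidium iodide. DNA content measured by flow cytometry to give phase distribution, including the subG1 population.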

[4] = AUC (0 to infinity) in CD1 mouse at 15 mg/kg, po; type: ADME, organism-based; design: time infinity, dose 15 mg/kg, route oral; settings: plasma
Summary of the method: (§2)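 Single dose to male CD-1 mice, either iv at 5 mg/kg or oral at 15 mg/kg. Plasma pharmacokinetic parameters were calculated from these dosings.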

Mus musculus [5] = experiment: Toxicity in human HCT116 cells xenografted CD1 nude mouse assessed as change in body weight at 35 to 150 mg/kg, po administered for 5 days/week for 17 days; type: organism-based, HCT-116; design: dose 35-150 mg/kg, route oral; settings: in vivo
[6] = Tmax in CD1 mouse at 5 mg/kg, iv and 15 mg/kg, po; type: ADME, organism-based; settings: in vivo; summary of the method: as §2
[7] = Elimination half life in CD1 mouse at 5 mg/kg, iv and 15 mg/kg, po; type: ADME, organism-based; settings: in vivo, read-out: beta t1/2 (converted); summary of the method: as §2
Histone deacetylase 1 = Histone deacetylase 1 (Homo sapiens, UniProt Q13547); experiment: Inhibition of HDAC1 using carboxyfluorescein-labeled peptide as substrate after 17 hrs by fluorescence assay; summary of the method: as §1
Histone deacetylase 1, sequence (Q13547 whole entry): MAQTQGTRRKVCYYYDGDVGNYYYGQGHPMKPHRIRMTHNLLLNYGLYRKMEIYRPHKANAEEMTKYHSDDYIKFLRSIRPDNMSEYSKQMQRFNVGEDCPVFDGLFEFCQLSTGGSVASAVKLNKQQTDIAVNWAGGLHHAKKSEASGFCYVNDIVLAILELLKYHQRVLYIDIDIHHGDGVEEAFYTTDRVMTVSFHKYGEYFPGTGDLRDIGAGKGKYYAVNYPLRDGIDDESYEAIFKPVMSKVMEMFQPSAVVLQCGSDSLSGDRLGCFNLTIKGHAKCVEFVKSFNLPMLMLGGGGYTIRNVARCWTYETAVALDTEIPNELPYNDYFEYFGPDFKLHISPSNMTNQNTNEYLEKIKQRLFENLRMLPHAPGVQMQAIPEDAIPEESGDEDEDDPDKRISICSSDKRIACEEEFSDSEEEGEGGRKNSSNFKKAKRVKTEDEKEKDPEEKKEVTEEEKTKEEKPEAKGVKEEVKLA

Histone deacetylase = experiment: Inhibition of human HDAC in HeLa cell nuclear extracts using KI-104 Fluor de Lys as substrate by fluorescence assay; type: protein assay
Summary of the method: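 HDAC activity from partially purified HeLa nuclear extracts, using a fluorogenic acetylated histone peptide (Fluor de Lys) as substrate. Replicates n ≥ 2, mean values reported.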

HCT-116 [8] = experiment: Antitumor activity against human HCT116 cells xenografted in po dosed CD1 nude mouse assessed as reduced tumor volume administered for 5 days/week for 17 days; type: functional, organism-based
Summary of the method: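 Female CD-1 nude mice bearing subcutaneous flank HCT-116 tumours (5 × 10⁶ cells injected). Dosing began at about 100 mm³ tumour volume. Given orally at 35–150 mg/kg in water with 5% DMSO and 9.5% encapsin, 5 days/week for 17 days. Tumour volume tracked against vehicle controls. T/C = mean relative tumour volume treated / control.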

[9] = target: T2, Histone deacetylase (Homo sapiens) (UniProt Q13547+O15379+Q9UBN7+Q92769+Q9UQL6+Q8WUI4+Q9BY41+Q96DB2+P56524+Q9UKV0+Q969S8); settings: HCT-116, 100 uM
A549 = experiment: Antiproliferative activity against human A549 cells after 72 hrs by CellTiter-Glo luminescent cell viability assay; type: functional, cell-based; settings: A549, 72 h
Summary of the method: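 Cells in exponential growth exposed to a range of inhibitor concentrations for 72 h. CellTiter-Glo reagent added, mixed 2 min to lyse cells, luminescence read 10 min later. IC50 derived from the concentration–response. Replicates n ≥ 2, mean shown.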

Histone deacetylase 4 = Histone deacetylase 4 (Homo sapiens, UniProt P56524); experiment: Inhibition of HDAC4 using carboxyfluorescein-labeled peptide as substrate after 17 hrs by fluorescence assay
Histone deacetylase 4, sequence (P56524 whole entry): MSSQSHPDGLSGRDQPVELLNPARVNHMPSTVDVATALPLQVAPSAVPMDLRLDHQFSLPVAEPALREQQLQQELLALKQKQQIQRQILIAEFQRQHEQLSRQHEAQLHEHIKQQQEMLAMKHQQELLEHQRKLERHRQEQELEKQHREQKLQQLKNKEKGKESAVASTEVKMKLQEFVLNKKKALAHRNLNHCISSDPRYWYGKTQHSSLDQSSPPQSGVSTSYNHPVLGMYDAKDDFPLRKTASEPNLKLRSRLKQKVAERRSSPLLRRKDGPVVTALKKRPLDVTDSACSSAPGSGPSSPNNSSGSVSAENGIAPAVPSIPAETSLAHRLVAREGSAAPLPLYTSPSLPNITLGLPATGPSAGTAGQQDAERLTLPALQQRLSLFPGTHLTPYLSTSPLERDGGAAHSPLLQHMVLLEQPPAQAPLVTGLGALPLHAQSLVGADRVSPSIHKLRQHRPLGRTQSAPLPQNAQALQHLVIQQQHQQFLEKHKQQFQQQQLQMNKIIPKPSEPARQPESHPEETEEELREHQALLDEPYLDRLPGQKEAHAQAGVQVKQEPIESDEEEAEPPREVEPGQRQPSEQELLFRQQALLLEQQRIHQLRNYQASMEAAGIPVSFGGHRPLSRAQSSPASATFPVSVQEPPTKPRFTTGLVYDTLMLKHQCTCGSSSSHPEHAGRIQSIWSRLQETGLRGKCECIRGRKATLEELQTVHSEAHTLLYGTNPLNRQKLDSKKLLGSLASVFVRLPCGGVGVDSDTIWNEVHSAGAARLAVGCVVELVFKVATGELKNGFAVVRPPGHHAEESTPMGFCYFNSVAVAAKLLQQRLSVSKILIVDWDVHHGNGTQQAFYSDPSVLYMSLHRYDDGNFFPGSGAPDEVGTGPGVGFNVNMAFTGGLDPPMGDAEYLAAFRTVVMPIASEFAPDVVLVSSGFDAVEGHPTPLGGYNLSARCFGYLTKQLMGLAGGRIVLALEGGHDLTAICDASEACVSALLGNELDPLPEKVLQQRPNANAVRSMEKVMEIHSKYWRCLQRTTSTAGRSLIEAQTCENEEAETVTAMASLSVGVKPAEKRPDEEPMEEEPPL
Summary of the method: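 Stopped with HEPES/0.08% SDS. Substrate and product separated electrophoretically, read by green fluorescence. Duplicates. IC50 from 12-point concentration-response curves by nonlinear regression. Run by contract lab.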

[10] = target: T2, Histone deacetylase (Homo sapiens); settings: HCT-116, 0.001 to 10 uM

- IC50 [1]: 25.7 nM
- AUC(0-inf) [4]: 800 ng·h/mL
- Tmax [6]: 0.25 h
- half-life [7]: 8.4 h
- IC50 (Histone deacetylase 1): 93.8 nM
- IC50 (Histone deacetylase): 121 nM
- inhibition [9]: Active
- IC50 (A549): 773 nM
- IC50 (Histone deacetylase 4): 127 nM
- inhibition [10]: tde
SMILES: O=C(/C=C/c1ccc2c(c1)C(=O)CC1(CCN(Cc3ccccc3)CC1)O2)NO
- Activity (Mus musculus [2]): Non-toxic
- Activity (HCT-116 [3]): Dose-dependent effect
- Activity (Mus musculus [5]): Non-toxic
- Activity (HCT-116 [8]): Dose-dependent effect
